Measurements: ChEMBL document CHEMBL3856239, “Synthesis and Antiobesity Properties of 6-(4-Chlorophenyl)-3-(4-((3,3-difluoro-1-hydroxycyclobutyl)methoxy)-3-methoxyphenyl)thieno[3,2-d]pyrimidin-4(3H)-one (BMS-814580): A Highly Efficacious Melanin Concentrating Hormone Receptor 1 (MCHR1) Inhibitor” (J Med Chem, 2016)
pKi: −log10 of the molar value.

Legend:
Cytochrome P450 1A2 = target: T1, Cytochrome P450 1A2 (Homo sapiens, UniProt P05177); assay: Inhibition of CYP1A2 (unknown origin); type: ADME
T1 sequence (P05177 whole entry): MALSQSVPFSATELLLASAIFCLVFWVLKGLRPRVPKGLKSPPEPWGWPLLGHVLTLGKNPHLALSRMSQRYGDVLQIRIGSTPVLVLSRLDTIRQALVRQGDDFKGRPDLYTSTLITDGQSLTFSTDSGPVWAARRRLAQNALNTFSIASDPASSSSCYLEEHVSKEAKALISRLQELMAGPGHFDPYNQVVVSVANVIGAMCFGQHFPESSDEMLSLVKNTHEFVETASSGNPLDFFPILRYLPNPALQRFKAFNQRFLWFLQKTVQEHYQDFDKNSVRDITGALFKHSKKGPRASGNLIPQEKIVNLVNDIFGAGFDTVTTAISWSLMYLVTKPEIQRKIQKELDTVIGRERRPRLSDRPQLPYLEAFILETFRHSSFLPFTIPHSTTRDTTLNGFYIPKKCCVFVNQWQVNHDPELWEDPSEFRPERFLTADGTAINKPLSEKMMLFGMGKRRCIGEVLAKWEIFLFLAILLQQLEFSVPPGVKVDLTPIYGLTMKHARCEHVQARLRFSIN
In short: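 CYP1A2, 2C8, 2C9, 2C19, 2D6 and 3A4 tested for inhibition, with 40 µM as the top tested limit.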

[1] = Clearance in cynomolgus monkey at 1 mg/kg, iv; type: ADME, organism-based, Macaca fascicularis; conditions: in vivo
In short: (§1)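 Rats, dogs and cynomolgus monkeys, n = 3: parent 1 mg/kg i.v. in PEG400:DMAC:water (70:5:25), or phosphate prodrug 10 mg/kg oral in Methocel:Tween80:water (0.5:0.1:99.4); plasma parent compound, Cmax, Tmax, AUC0-∞, half-life, clearance, Vss and bioavailability derived.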

[2] = Protein binding in rat plasma assessed as unbound fraction; type: ADME, cell-free
In short: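 Plasma protein binding reported as % free drug in rat, DIO rat, dog, cynomolgus monkey, rabbit and human plasma.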

L-type calcium channel = L-type calcium channel (Homo sapiens, UniProt O60840+Q01668+Q13698+Q13936); assay: Inhibition of L-type calcium channel (unknown origin) at 10 uM
In short: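 In vitro ion-channel inhibition measured at 10 µM against hERG, Na (4 Hz) and L-type Ca channels; read-out is percent inhibition.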

[3] = Binding affinity to cynomolgus monkey MCHR1; design: species or system Macaca fascicularis
[4] = Volume of distribution at steady state in dog at 1 mg/kg, iv; type: ADME, organism-based, Canis lupus familiaris; conditions: in vivo, read-out: Vdss
In short: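 Full PK in rat, dog and cynomolgus monkey. Oral arm: phosphate prodrug at 10 mg/kg parent-equivalent in Methocel:Tween80:water (0.5:0.1:99.4). Intravenous arm: parent at 1 mg/kg in PEG400:DMAC:water (70:5:25). n = 3 per species; individual Tmax values reported for dog and monkey.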

[5] = Cardiotoxicity in anesthetized rabbit assessed as prolongation of QT intervals up to plasma concentration of 38 uM; type: toxicity, Oryctolagus cuniculus
In short: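 Anesthetized rabbits given compound to plasma concentrations up to 38 µM; QT and QRS duration, mean arterial blood pressure and heart rate recorded.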

[6] = AUC in rat at 1 mg/kg, iv; type: ADME, organism-based; conditions: in vivo; in short: as §1

COc1cc(-n2cnc3cc(-c4ccc(Cl)cc4)sc3c2=O)ccc1OCC1(O)CC(F)(F)C1
INH (Cytochrome P450 1A2): > 40 µM
clearance [1]: 0.102 L/h/kg
Fu [2]: 0.2%
inhibition at 10 µM (L-type calcium channel): 15%
pKi [3]: 8.31
Vd [4]: 7.2 L/kg
Activity [5]: Non-Toxic
AUC [6]: 11.5 µM·h
